Source: ChEMBL document CHEMBL1132940, “Pharmacophore/receptor models for GABA(A)/BzR subtypes (alpha1beta3gamma2, alpha5beta3gamma2, and alpha6beta3gamma2) via a comprehensive ligand-mapping approach” (J Med Chem, 2000)
pKi: −log10 of the molar value.

How the values were obtained:
[1] = Selectivity ratio of alpha1 beta-3 gamma2 GABA A / BzR and alpha5 beta-3 gamma2 GABA A / BzR
[2] = biological target: T1, GABA-A receptor; alpha-1/beta-3/gamma-2 (Homo sapiens, UniProt P14867+P18507+P28472); assay: Binding affinity for human recombinant gamma-aminobutyric-acid (GABA) A receptor alpha-1-beta-3-gamma-2; type: protein-complex assay
T1 sequence (P14867 whole entry): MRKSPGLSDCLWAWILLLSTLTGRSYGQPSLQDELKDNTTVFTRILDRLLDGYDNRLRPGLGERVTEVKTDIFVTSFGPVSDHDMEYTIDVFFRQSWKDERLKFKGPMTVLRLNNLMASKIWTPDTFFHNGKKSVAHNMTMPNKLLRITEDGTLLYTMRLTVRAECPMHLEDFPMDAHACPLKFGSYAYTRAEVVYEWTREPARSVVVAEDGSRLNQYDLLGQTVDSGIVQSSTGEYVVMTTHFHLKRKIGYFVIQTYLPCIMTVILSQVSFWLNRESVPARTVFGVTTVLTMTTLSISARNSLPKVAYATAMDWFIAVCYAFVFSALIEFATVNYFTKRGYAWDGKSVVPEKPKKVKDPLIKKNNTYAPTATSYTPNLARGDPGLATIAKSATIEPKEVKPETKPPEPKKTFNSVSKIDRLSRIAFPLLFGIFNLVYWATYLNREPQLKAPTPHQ
T1 sequence (P18507 whole entry): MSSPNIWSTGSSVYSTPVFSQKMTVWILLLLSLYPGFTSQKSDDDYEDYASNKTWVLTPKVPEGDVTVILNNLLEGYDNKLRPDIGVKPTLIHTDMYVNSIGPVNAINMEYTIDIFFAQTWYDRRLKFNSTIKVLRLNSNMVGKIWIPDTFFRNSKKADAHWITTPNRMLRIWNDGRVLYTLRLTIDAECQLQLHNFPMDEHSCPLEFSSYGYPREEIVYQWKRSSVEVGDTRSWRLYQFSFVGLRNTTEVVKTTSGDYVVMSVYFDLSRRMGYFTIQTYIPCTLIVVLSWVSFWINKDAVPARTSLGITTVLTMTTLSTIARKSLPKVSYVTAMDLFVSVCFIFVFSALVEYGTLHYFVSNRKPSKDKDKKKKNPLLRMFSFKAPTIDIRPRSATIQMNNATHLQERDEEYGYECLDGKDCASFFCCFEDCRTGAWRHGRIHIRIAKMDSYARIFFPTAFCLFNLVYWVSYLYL
T1 sequence (P28472 whole entry): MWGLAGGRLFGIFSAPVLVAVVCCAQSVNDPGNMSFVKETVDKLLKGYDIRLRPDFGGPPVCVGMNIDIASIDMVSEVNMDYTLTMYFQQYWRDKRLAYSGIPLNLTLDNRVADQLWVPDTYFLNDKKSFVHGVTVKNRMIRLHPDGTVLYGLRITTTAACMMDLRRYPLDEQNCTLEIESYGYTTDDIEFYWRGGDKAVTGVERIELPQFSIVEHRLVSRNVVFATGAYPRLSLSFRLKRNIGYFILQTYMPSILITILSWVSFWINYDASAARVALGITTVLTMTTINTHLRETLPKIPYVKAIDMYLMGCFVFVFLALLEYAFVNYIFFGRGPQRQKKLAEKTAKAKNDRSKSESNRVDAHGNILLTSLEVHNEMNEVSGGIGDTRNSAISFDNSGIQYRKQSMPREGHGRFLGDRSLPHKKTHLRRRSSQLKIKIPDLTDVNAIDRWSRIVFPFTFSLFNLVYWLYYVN

[3] = biological target: T2, GABA-A receptor; alpha-5/beta-3/gamma-2 (Homo sapiens, UniProt P18507+P28472+P31644); assay: Binding affinity for human recombinant gamma-aminobutyric-acid (GABA) A receptor alpha-5-beta-3-gamma-2; type: protein-complex assay
T2 sequence (P18507 whole entry): T1 sequence (P18507 whole entry)
T2 sequence (P28472 whole entry): T1 sequence (P28472 whole entry)
T2 sequence (P31644 whole entry): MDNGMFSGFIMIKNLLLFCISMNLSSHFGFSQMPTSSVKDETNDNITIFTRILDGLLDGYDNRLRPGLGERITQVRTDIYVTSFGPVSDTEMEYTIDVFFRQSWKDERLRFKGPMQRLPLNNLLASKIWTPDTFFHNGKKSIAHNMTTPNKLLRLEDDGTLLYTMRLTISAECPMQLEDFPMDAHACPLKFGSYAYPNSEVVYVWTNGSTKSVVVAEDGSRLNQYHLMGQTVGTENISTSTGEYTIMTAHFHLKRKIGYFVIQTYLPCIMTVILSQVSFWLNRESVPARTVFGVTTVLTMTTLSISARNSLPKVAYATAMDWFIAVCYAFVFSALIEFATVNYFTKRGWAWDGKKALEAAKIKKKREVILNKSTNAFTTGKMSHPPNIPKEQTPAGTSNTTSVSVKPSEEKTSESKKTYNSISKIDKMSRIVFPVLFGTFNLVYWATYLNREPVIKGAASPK

[4] = biological target: T3, GABA-A receptor; alpha-3/beta-3/gamma-2 (Homo sapiens, UniProt P18507+P28472+P34903); assay: Binding affinity for human recombinant gamma-aminobutyric-acid (GABA) A receptor alpha-3-beta-3-gamma-2; type: protein-complex assay
T3 sequence (P18507 whole entry): T1 sequence (P18507 whole entry)
T3 sequence (P28472 whole entry): T1 sequence (P28472 whole entry)
T3 sequence (P34903 whole entry): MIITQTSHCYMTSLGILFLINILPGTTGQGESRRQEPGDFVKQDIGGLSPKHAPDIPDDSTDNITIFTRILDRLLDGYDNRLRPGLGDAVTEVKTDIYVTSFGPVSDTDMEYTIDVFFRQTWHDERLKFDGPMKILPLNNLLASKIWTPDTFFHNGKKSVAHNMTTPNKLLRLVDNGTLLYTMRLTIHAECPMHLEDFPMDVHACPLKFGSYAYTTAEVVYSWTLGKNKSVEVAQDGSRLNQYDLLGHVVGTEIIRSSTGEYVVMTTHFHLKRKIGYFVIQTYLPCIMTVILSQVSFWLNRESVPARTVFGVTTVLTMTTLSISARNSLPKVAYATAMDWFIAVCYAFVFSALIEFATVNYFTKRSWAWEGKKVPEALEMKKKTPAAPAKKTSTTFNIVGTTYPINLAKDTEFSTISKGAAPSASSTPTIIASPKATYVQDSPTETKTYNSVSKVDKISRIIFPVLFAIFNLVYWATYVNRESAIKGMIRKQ

[5] = biological target: GABA-A receptor; alpha-6/beta-3/gamma-2 (Homo sapiens, UniProt P18507+P28472+Q16445); assay: Binding affinity for human recombinant gamma-aminobutyric-acid (GABA) A receptor alpha-6-beta-3-gamma-2; type: protein-complex assay
Procedure, shortened: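 Ltk⁻ cells expressing human α6β3γ2 were harvested by scraping into PBS, centrifuged at 3000g and resuspended in 10 mM KH₂PO₄/100 mM KCl (pH 7.4). Incubation was 1 h at 4 °C with filter harvest and scintillation counting.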

Chain of GABA-A receptor; alpha-6/beta-3/gamma-2 (Q16445 whole entry, one chain of several): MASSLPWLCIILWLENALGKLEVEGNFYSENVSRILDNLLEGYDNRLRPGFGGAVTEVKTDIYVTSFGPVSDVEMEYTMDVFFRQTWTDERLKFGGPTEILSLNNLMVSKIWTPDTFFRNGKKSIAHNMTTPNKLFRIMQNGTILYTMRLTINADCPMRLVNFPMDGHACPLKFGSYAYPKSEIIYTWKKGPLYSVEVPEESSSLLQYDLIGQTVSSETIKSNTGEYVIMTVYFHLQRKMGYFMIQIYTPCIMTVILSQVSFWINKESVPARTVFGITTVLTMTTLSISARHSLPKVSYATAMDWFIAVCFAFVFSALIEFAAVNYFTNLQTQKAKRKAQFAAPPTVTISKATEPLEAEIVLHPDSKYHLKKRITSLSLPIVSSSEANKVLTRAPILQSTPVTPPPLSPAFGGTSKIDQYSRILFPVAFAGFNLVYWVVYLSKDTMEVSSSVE

| Compound | Ratio [1] | further results |
| --- | --- | --- |
| C#Cc1ccc2c(c1)C(=O)N1CCC[C@H]1c1c(-c3nc(C)no3)ncn1-2 | 24 |  |
| C#Cc1ccc2c(c1)C(=O)N1CC[C@H]1c1c(-c3nc(CC)no3)ncn1-2 | 17 |  |
| CC(C)N(Cc1ncn2c1CN(C)C(=O)c1cc(Cl)ccc1-2)C(C)C | 3.2 |  |
| CCOC(=O)c1ncn2c1CN(C)C(=O)c1cc(OCC)ccc1-2 | 12.4 |  |
| C#Cc1ccc2c(c1)C(=O)N(C)Cc1c(C(=O)OC(C)(C)C)ncn1-2 | 67.3 |  |
| CC(=O)c1ncn2c1CN(C)C(=O)c1cc(Cl)ccc1-2 | 6.7 |  |
| COCc1ncn2c1CN(C)C(=O)c1cc(Cl)ccc1-2 | > 7.7 |  |
| C#Cc1ccc2c(c1)C(=O)N1CC[C@H]1c1c(-c3nc(C(C)C)no3)ncn1-2 | 18 |  |
| C#Cc1ccc2c(c1)C(=O)N(C)Cc1c(C(=O)OCC)ncn1-2 | 58 |  |
| CCOC(=O)c1[nH]cc2nc3ccc(OCc4ccc5ccccc5c4)cc3c-2c1COC |  | pKi [2]: 7.81; pKi [3]: 6.49; pKi [4]: 6.53; pKi [5]: < 6.00 |
| CN1Cc2c(C(=O)OC(C)(C)C)ncn2-c2ccc(Cl)cc2C1=O | 26.6 |  |
| COc1ccc(-n2nc3c4cc(Cl)ccc4[nH]cc-3c2=O)cc1 |  | pKi [2]: 9.70; pKi [3]: 9.49; pKi [4]: 9.70; pKi [5]: 8.72 |
| CN1Cc2c(C(=O)OC(C)(C)C)ncn2-c2ccc(Br)cc2C1=O | 24.3 |  |
| CN1C(=O)CN=C(c2ccccc2[N+](=O)[O-])c2cc([N+](=O)[O-])ccc21 | 0.06 | pKi [2]: 9.31; pKi [3]: 8.11; pKi [4]: 9.12; pKi [5]: < 5.00 |
| CCCOc1ccc2[nH]c3cnc(OCCC)c(COC)c3c2c1 |  | pKi [5]: < 6.00 |
| CN1Cc2c(C(=O)OC(C)(C)C)ncn2-c2ccc(N3CCCC3)cc2C1=O | 0.63 |  |
| CCOC(=O)c1ncn2c1CN(C)C(=O)c1cc(C#N)ccc1-2 | 1.7 |  |
| C#Cc1ccc2c(c1)C(=O)N1CCC[C@H]1c1c(C(=O)OCC)ncn1-2 | 45 |  |
| CCOC(=O)c1ncn2c1CN(C)C(=O)c1cc(Cl)ccc1-2 | 8 |  |

| Compound | Ratio [1] | further results |
| --- | --- | --- |
| CN1Cc2c(C(=O)OC(C)(C)C)ncn2-c2ccc(C#C[Si](C)(C)C)cc2C1=O | 75.5 |  |
| CCOC(=O)c1ncn2c1CN(C)C(=O)c1cc(CC)ccc1-2 | 13.6 |  |
| CCCCC(=O)c1ncn2c1CN(C)C(=O)c1cc(Cl)ccc1-2 | 9.6 |  |
| C#Cc1ccc2c(c1)C(=O)N1CCC[C@H]1c1c(-c3nc(CC)no3)ncn1-2 | 36 |  |
| CCOc1cc2c(cn1)[nH]c1ccccc12 |  | pKi [3]: 6.08; pKi [4]: 7.55 |
| CCOC(=O)c1ncn2c1[C@@H]1CCN1C(=O)c1cc(Br)ccc1-2 | 56 |  |
| CN1Cc2c(C(=O)OC(C)(C)C)ncn2-c2ccc(I)cc2C1=O | 25.5 |  |
| CCOC(=O)c1ncn2c1CN(C)C(=O)c1cc(N=[N+]=[N-])ccc1-2 [Ro-154513] |  | pKi [3]: 9.52 |
| CCOC(=O)c1ncn2c1[C@@H]1CCCN1C(=O)c1cc(Br)ccc1-2 | 49 |  |
| CCCCCc1ncn2c1CN(C)C(=O)c1cc(Cl)ccc1-2 | 5.6 |  |
| CCOC(=O)c1ncn2c1[C@@H]1CCCN1C(=O)c1ccccc1-2 | 4.6 | pKi [2]: 8.14; pKi [3]: 8.80; pKi [4]: 8.15; pKi [5]: < 6.52 |
| [N-]=[N+]=Nc1ccc2c(c1)C(c1ccccc1N=[N+]=[N-])=NCC(=O)N2 | 1.32 | pKi [2]: 5.67; pKi [3]: 5.79; pKi [4]: 5.34; pKi [5]: < 6.00 |
| C=Cc1ccc2c(c1)C(=O)N(C)Cc1c(C(=O)OCC)ncn1-2 | 20.8 |  |
| CCN(CC)Cc1ncn2c1CN(C)C(=O)c1cc(Cl)ccc1-2 | 3.2 |  |
| CCOC(=O)c1ncn2c1CN(C)C(=O)c1cc(C#C[Si](C)(C)C)ccc1-2 | 24.2 |  |
| CCOC(=O)c1ncn2c1[C@@H]1CCN1C(=O)c1cc(C#C[Si](C)(C)C)ccc1-2 | 32 |  |
| COc1ccc(-n2nc3c4ccc(OC)cc4[nH]cc-3c2=O)cc1 |  | pKi [2]: 9.47; pKi [3]: 9.28; pKi [4]: 9.10; pKi [5]: 8.00 |
| CCOC(=O)c1ncn2c1CN(C)C(=O)c1cc(Br)ccc1-2 | 3.7 |  |
| C#Cc1ccc2c(c1)C(=O)N1CCC[C@H]1c1c(-c3nc(C(C)C)no3)ncn1-2 | 15 |  |

| Compound | Ratio [1] | further results |
| --- | --- | --- |
| CC#Cc1ccc2c(c1)C(=O)N(C)Cc1c(C(=O)OCC)ncn1-2 | 6 |  |
| CCc1ncn2c1CN(C)C(=O)c1cc(Cl)ccc1-2 | 2.2 |  |
| CN1C(=O)CN=C(c2ccccc2)c2cc(Cl)ccc21 [DIAZEPAM] |  | pKi [5]: < 5.52 |
| CN1Cc2c(C(=O)OC(C)(C)C)ncn2-c2ccc(O)cc2C1=O | 10.7 |  |
| CCOC(=O)c1ncn2c1[C@@H]1CCCN1C(=O)c1cc(OC)ccc1-2 | 108 | pKi [4]: 7.61 |
| COCc1c(C(=O)OC(C)C)ncc2[nH]c3ccc(OCc4ccccc4)cc3c12 [ABECARNIL] |  | pKi [5]: < 6.00 |
| CCc1ccc2c(c1)C(=O)N(C)Cc1c(C(=O)OC(C)(C)C)ncn1-2 | 8.6 |  |
| COc1ccc2c(c1)C(=O)N(C)Cc1c(C(=O)OC(C)(C)C)ncn1-2 | 23 |  |
| C#Cc1ccc2c(c1)C(=O)N1CC[C@H]1c1c(C(=O)OCC)ncn1-2 | 57 |  |
| CCOCc1ncn2c1CN(C)C(=O)c1cc(Cl)ccc1-2 | > 3.6 |  |
| CN1Cc2c(C(=O)OC(C)(C)C)ncn2-c2ccc(N=C=S)cc2C1=O | 6.8 |  |
| CN1Cc2c(C(=O)OCC3CC3)ncn2-c2ccc(Cl)cc2C1=O | 1.7 |  |
| CCOC(=O)c1ncn2c1[C@@H]1CCCN1C(=O)c1cc(C#C[Si](C)(C)C)ccc1-2 | 50 |  |
| CN1Cc2c(C(=O)OC(C)(C)C)ncn2-c2ccc(C#CC[Si](C)(C)C)cc2C1=O | 12 |  |
| COC(=O)c1cc2c3cc(SC#N)ccc3nc-2c[nH]1 |  | pKi [2]: 8.47; pKi [3]: 6.85; pKi [4]: 7.52; pKi [5]: < 5.00 |
| C#Cc1ccc2c(c1)C(=O)N1CCC[C@@H]1c1c(C(=O)OCC)ncn1-2 | 39 |  |
| CN1Cc2c(CCl)ncn2-c2ccc(Cl)cc2C1=O | > 10.5 |  |
| CN1Cc2c(C(=O)OC(C)(C)C)ncn2-c2ccc([N+](=O)[O-])cc2C1=O | 3.7 |  |
